{"data": "Measured values from different studies", "MET M1250T": "Hepatocyte growth factor receptor (MET, Homo sapiens, UniProt P08581, M1250T)", "MET Y1235D": "Hepatocyte growth factor receptor (MET, Homo sapiens, UniProt P08581, Y1235D)", "MET": "Hepatocyte growth factor receptor (MET, Homo sapiens, UniProt P08581)", "note": "Lines come from different studies, so protocols differ."}
{"Structure (SMILES)": "CNC(=O)[C@@H]1CC[C@@H](n2c(-c3ccc4cnccc4c3)nc3ccc(C(=O)NCc4cccc(C(N)=O)c4)cc32)C1", "target": "MET M1250T", "test": "binding, competition with immobilised ligand", "conditions": "1 µM", "remaining binding": "100%"}
{"Structure (SMILES)": "CC1CCCN1c1nccc(-c2cnn3ncccc23)n1 (stereo not shown)", "target": "MET Y1235D", "test": "binding", "conditions": "1 µM", "remaining binding": "100%"}
{"Structure (SMILES)": "COc1cc(-c2cn(C3CCc4c(F)cccc4N(CC(F)(F)F)C3=O)nn2)ccc1-n1cnc(C)c1 (stereo not shown)", "target": "MET M1250T", "test": "cell-free assay, competition with immobilised ligand", "conditions": "1 µM", "remaining binding": "100%"}
{"Structure (SMILES)": "O=C(NCCCN1CCOCC1)c1ccc(Nc2nccc(-c3cc4ccccc4s3)n2)cc1", "target": "MET", "test": "binding, competition with immobilised ligand", "conditions": "1 µM", "remaining binding": "100%"}
{"Structure (SMILES)": "C[C@H](c1ccc(F)cc1)N(Cc1cccc(C(=O)O)c1)C(=O)c1cnc2ccccc2c1", "target": "MET M1250T", "test": "cell-free assay, competition with immobilised ligand", "conditions": "1 µM", "remaining binding": "93%"}
{"Structure (SMILES)": "CN(C)c1nccc(-c2cnc3ncccn23)n1", "target": "MET M1250T", "test": "binding", "conditions": "1 µM", "remaining binding": "91%"}
{"Structure (SMILES)": "O=C(c1ccc(Nc2nccc(-c3cc4ccccc4s3)n2)cc1)N1CCC(N2CCCC2)CC1", "target": "MET Y1235D", "test": "binding, competition with immobilised ligand", "conditions": "1 µM", "remaining binding": "85%"}
{"Structure (SMILES)": "Nc1ncc2c(n1)-c1c([nH]c3ccc(C#CC4CC4)cc13)CCCC2", "target": "MET M1250T", "test": "binding, competition with immobilised ligand", "conditions": "1 µM", "remaining binding": "95%"}
{"Structure (SMILES)": "CN1CCN(c2ccc(Nc3nccc(-c4ccccc4)n3)cc2C(F)(F)F)CC1", "target": "MET M1250T", "test": "binding", "conditions": "10 µM", "remaining binding": "24%"}
{"Structure (SMILES)": "F[C@@H]1CCN(c2nccc(-c3cnn4ncccc34)n2)C1", "target": "MET Y1235D", "test": "binding", "conditions": "1 µM", "remaining binding": "100%"}
{"Structure (SMILES)": "c1cncc(-c2cccc(Nc3nccc(NC4CCCCC4)n3)c2)c1", "target": "MET M1250T", "test": "binding, competition with immobilised ligand", "conditions": "10 µM", "remaining binding": "29%"}
{"Structure (SMILES)": "C[C@@H]1CCN(c2nccc(-c3cnn4ncccc34)n2)C1", "target": "MET Y1235D", "test": "binding", "conditions": "1 µM", "remaining binding": "79%"}
{"Structure (SMILES)": "O=C(c1ccc(Nc2ncc(Cl)c(-c3ccc(Cl)s3)n2)cc1)N1CCC(N2CCCC2)CC1", "target": "MET M1250T", "test": "binding, competition with immobilised ligand", "conditions": "1 µM", "remaining binding": "6.5%"}
{"Structure (SMILES)": "COc1ncc2cc3ccccc3nc2c1C#N", "target": "MET Y1235D", "test": "cell-free assay, competition with immobilised ligand", "conditions": "5 µM", "remaining binding": "80%"}
{"Structure (SMILES)": "CO[C@@H](C)c1c(Nc2ccc([C@@H](N(C)C(=O)C3CCS(=O)(=O)CC3)C(F)(F)F)cc2)cnc2cc(Cl)nn12", "target": "MET M1250T", "test": "cell-free assay, competition with immobilised ligand", "conditions": "1 µM", "remaining binding": "100%"}
{"Structure (SMILES)": "Cc1cnc(Nc2ccc(C(=O)N3CCC(N4CCCC4)CC3)cc2)nc1-c1cc2ccccc2s1", "target": "MET", "test": "binding, competition with immobilised ligand", "conditions": "1 µM", "remaining binding": "100%"}
{"Structure (SMILES)": "COc1cnc(Nc2cccc(S(N)(=O)=O)c2)nc1N1CCN(c2ccccc2)C(=O)C1", "target": "MET", "test": "binding, competition with immobilised ligand", "conditions": "1 µM", "remaining binding": "100%"}
{"Structure (SMILES)": "O=C(c1ccc(Nc2ncc(Cl)c(-c3cc4ccccc4s3)n2)cc1)N1CCC(N2CCCC2)CC1", "target": "MET", "test": "binding, competition with immobilised ligand", "conditions": "1 µM", "remaining binding": "82%"}
{"Structure (SMILES)": "O=C(Nc1c[nH]nc1C(=O)NC1CCNCC1)c1cc(F)cc(F)c1", "target": "MET", "test": "binding, competition with immobilised ligand", "conditions": "1 µM", "remaining binding": "94%"}
{"Structure (SMILES)": "O=C(NCCCN1CCOCC1)c1ccc(Nc2ncc(Cl)c(-c3ccc(Cl)s3)n2)cc1", "target": "MET M1250T", "test": "binding, competition with immobilised ligand", "conditions": "1 µM", "remaining binding": "13%"}
{"Structure (SMILES)": "CC(=O)N1CCC(c2ccc(C(=O)NC3=NCCN3)cc2C(F)(F)F)CC1", "target": "MET Y1235D", "test": "cell-free assay, competition with immobilised ligand", "conditions": "1 µM", "remaining binding": "100%"}
{"Structure (SMILES)": "CN(C)c1nccc(-c2cnn3ncccc23)n1", "target": "MET M1250T", "test": "binding", "conditions": "1 µM", "remaining binding": "100%"}
{"Structure (SMILES)": "O=C(NCC1CCOCC1)c1n[nH]cc1NC(=O)c1c(F)cccc1F", "target": "MET", "test": "binding, competition with immobilised ligand", "conditions": "1 µM", "remaining binding": "100%"}
{"Structure (SMILES)": "COc1cnc(Nc2cccc(S(N)(=O)=O)c2)nc1N1CCN(c2ccccc2)CC1", "target": "MET Y1235D", "test": "binding, competition with immobilised ligand", "conditions": "1 µM", "remaining binding": "100%"}
{"Structure (SMILES)": "Cc1c(C(=O)O)cc(-c2ccc(C3CCNCC3)cc2)c2ccc(-c3ccc(C(F)(F)F)cc3)cc12", "target": "MET", "test": "cell-free assay, competition with immobilised ligand", "conditions": "1 µM", "remaining binding": "100%"}
{"Structure (SMILES)": "C[C@@H]1CN(c2ccc3ncc(-c4ccc5[nH]nc(C6CC6)c5c4)n3n2)C[C@H](C)O1", "target": "MET", "test": "binding, competition with immobilised ligand", "conditions": "0.5 µM", "remaining binding": "80%"}
{"Structure (SMILES)": "C[C@H](NC(=O)c1cnc2n1[C@](C)(Cc1ccc(C#N)cc1)C(=O)N2c1cc(Cl)c(F)c(Cl)c1)C(=O)NC1(c2ccccn2)CC1", "target": "MET", "test": "cell-free assay, competition with immobilised ligand", "conditions": "1 µM", "remaining binding": "100%"}
{"Structure (SMILES)": "CCN1CCN(Cc2ccc(C(=O)Nc3ccc(C)c(Oc4ccc5c(c4)CC(=O)N5)c3)cc2C(F)(F)F)CC1", "target": "MET", "test": "binding, competition with immobilised ligand", "conditions": "1 µM", "remaining binding": "100%"}
{"Structure (SMILES)": "N[C@H]1CCN(c2nccc(-c3cnn4ncccc34)n2)C1", "target": "MET", "test": "binding", "conditions": "1 µM", "remaining binding": "90%"}
{"Structure (SMILES)": "Cn1cc(Cl)c2c(Oc3c(F)cc(Nc4cc(Cl)nc(N)n4)cc3F)ccnc21", "target": "MET Y1235D", "test": "cell-free assay, competition with immobilised ligand", "conditions": "0.1 µM", "remaining binding": "91%"}
{"Structure (SMILES)": "c1cnn2ncc(-c3ccnc(N4CCC45COC5)n3)c2c1", "target": "MET M1250T", "test": "binding", "conditions": "1 µM", "remaining binding": "41%"}
{"Structure (SMILES)": "CCC(=N\\O)/C(C)=C/c1ccc(F)cc1", "target": "MET", "test": "cell-free assay, competition with immobilised ligand", "conditions": "1 µM", "remaining binding": "88%"}
{"Structure (SMILES)": "Cc1cnn2ncc(-c3ccnc(N(C)C)n3)c2c1", "target": "MET M1250T", "test": "binding", "conditions": "1 µM", "remaining binding": "61%"}
{"Structure (SMILES)": "FC(F)(F)Oc1cccc(-c2cnc3ccc(-c4ccncc4)nn23)c1", "target": "MET", "test": "cell-free assay, competition with immobilised ligand", "conditions": "5 µM", "remaining binding": "63%"}
